Measurements from ChEMBL document CHEMBL3045304, “Sesquiterpene lactones with potential use as natural herbicide models. 2. guaianolides” (2000).
Active and inactive are the calls of the source. No cut-off for these calls is given here.

Tests used:
Allium cepa [1] = test: Stimulation of hypocotyl length of Allium cepa cv. Valenciana (onion) at 0.1 mM or 1 mM after 7 days relative to untreated control
Triticum aestivum [2] = test: Inhibition of root length of Triticum aestivum cv. Cortex (wheat) at 0.1 mM or 1 mM after 5 days relative to untreated control; assay type: functional
Outline: (§1)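 Wheat: 10 seeds per dish on filter paper with 5 mL test solution, 5 days in the dark at 25 °C, 10 replicates per concentration. Stock test solutions were 10^-3 or 10^-4 M in 10 mM MES, with lower levels made by dilution, all at pH 6.0. Parallel controls were run. Output is % difference from control.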

Solanum lycopersicum [3] = test: Stimulation of root length of Solanum lycopersicum cv. Tres Cantos (tomato) at 0.1 mM or 1 mM after 5 days relative to untreated control; assay type: functional
Outline: (§2)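 Lettuce and tomato seeds, 25 per dish on filter paper, received 5 mL test solution. Incubation was 5 days in the dark at 25 °C, with four replicates per concentration. Solutions were made at 10^-3 or 10^-4 M in 10 mM MES, diluted serially, and adjusted to pH 6.0. Parallel controls were run. Results are % difference from control.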

Lactuca sativa [4] = test: Inhibition of root length of Lactuca sativa cv. Roman (lettuce) at 0.1 mM or 1 mM after 5 days relative to untreated control; assay type: functional
Outline: as §2

Solanum lycopersicum [5] = test: Inhibition of germination of Solanum lycopersicum cv. Tres Cantos (tomato) at 0.1 mM or 1 mM after 5 days relative to untreated control; assay type: functional
Outline: as §2

Allium cepa [6] = test: Inhibition of germination of Allium cepa cv. Valenciana (onion) at 0.1 mM or 1 mM after 5 days relative to untreated control; assay type: functional
Triticum aestivum [7] = test: Inhibition of germination of Triticum aestivum cv. Cortex (wheat) at 0.1 mM or 1 mM after 5 days relative to untreated control; assay type: functional
Outline: as §1

Lepidium sativum [8] = test: Inhibition of root length of Lepidium sativum at 0.1 mM or 1 mM after 4 days relative to untreated control
Lepidium sativum [9] = test: Stimulation of root length of Lepidium sativum at 0.1 mM or 1 mM after 5 days relative to untreated control; assay type: functional
Solanum lycopersicum [10] = test: Inhibition of root length of Solanum lycopersicum cv. Tres Cantos (tomato) at 0.1 mM or 1 mM after 5 days relative to untreated control; assay type: functional
Outline: as §2

Triticum aestivum [11] = test: Inhibition of hypocotyl length of Triticum aestivum cv. Cortex (wheat) at 0.1 mM or 1 mM after 5 days relative to untreated control; assay type: functional
Outline: as §1

Allium cepa [12] = test: Inhibition of hypocotyl length of Allium cepa cv. Valenciana (onion) at 0.1 mM or 1 mM after 7 days relative to untreated control
Allium cepa [13] = test: Stimulation of root length of Allium cepa cv. Valenciana (onion) at 0.1 mM or 1 mM after 7 days relative to untreated control
Lepidium sativum [14] = test: Inhibition of hypocotyl length of Lepidium sativum at 0.1 mM or 1 mM after 4 days relative to untreated control
Lactuca sativa [15] = test: Stimulation of root length of Lactuca sativa cv. Roman (lettuce) at 0.1 mM or 1 mM after 5 days relative to untreated control; assay type: functional
Outline: as §2

Solanum lycopersicum [16] = test: Stimulation of germination of Solanum lycopersicum cv. Tres Cantos (tomato) at 0.1 mM or 1 mM after 5 days relative to untreated control; assay type: functional
Outline: as §2

Lactuca sativa [17] = test: Inhibition of germination of Lactuca sativa cv. Roman (lettuce) at 0.1 mM or 1 mM after 5 days relative to untreated control; assay type: functional
Outline: as §2

Lepidium sativum [18] = test: Stimulation of hypocotyl length of Lepidium sativum at 0.1 mM or 1 mM after 5 days relative to untreated control; assay type: functional
Solanum lycopersicum [19] = test: Stimulation of hypocotyl length of Solanum lycopersicum cv. Tres Cantos (tomato) at 0.1 mM or 1 mM after 5 days relative to untreated control; assay type: functional
Outline: as §2

Lactuca sativa [20] = test: Inhibition of hypocotyl length of Lactuca sativa cv. Roman (lettuce) at 0.1 mM or 1 mM after 5 days relative to untreated control; assay type: functional
Outline: as §2

Allium cepa [21] = test: Stimulation of germination of Allium cepa cv. Valenciana (onion) at 0.1 mM or 1 mM after 7 days relative to untreated control
Lepidium sativum [22] = test: Inhibition of germination of Lepidium sativum at 0.1 mM or 1 mM after 4 days relative to untreated control
Allium cepa [23] = test: Inhibition of root length of Allium cepa cv. Valenciana (onion) at 0.1 mM or 1 mM after 5 days relative to untreated control; assay type: functional
Lactuca sativa [24] = test: Stimulation of hypocotyl length of Lactuca sativa cv. Roman (lettuce) at 0.1 mM or 1 mM after 5 days relative to untreated control; assay type: functional
Outline: as §2

Triticum aestivum [25] = test: Stimulation of germination of Triticum aestivum cv. Cortex (wheat) at 0.1 mM or 1 mM after 5 days relative to untreated control; assay type: functional
Outline: as §1

Solanum lycopersicum [26] = test: Inhibition of hypocotyl length of Solanum lycopersicum cv. Tres Cantos (tomato) at 0.1 mM or 1 mM after 5 days relative to untreated control; assay type: functional
Outline: as §2

Lactuca sativa [27] = test: Stimulation of germination of Lactuca sativa cv. Roman (lettuce) at 0.1 mM or 1 mM after 5 days relative to untreated control; assay type: functional
Outline: as §2

Triticum aestivum [28] = test: Stimulation of root length of Triticum aestivum cv. Cortex (wheat) at 0.1 mM or 1 mM after 5 days relative to untreated control; assay type: functional
Outline: as §1

Triticum aestivum [29] = test: Stimulation of hypocotyl length of Triticum aestivum cv. Cortex (wheat) at 0.1 mM or 1 mM after 5 days relative to untreated control; assay type: functional
Outline: as §1

Allium cepa [30] = test: Stimulation of germination of Allium cepa cv. Valenciana (onion) at 0.1 mM or 1 mM after 5 days relative to untreated control; assay type: functional
Allium cepa [31] = test: Inhibition of hypocotyl length of Allium cepa cv. Valenciana (onion) at 0.1 mM or 1 mM after 5 days relative to untreated control; assay type: functional
Lepidium sativum [32] = test: Inhibition of germination of Lepidium sativum at 0.1 mM or 1 mM after 4 days relative to untreated control; parameters: scale not given: the % may be the effect or the level left
Lepidium sativum [33] = test: Inhibition of germination of Lepidium sativum at 0.1 mM or 1 mM after 5 days relative to untreated control; assay type: functional
Allium cepa [34] = test: Stimulation of hypocotyl length of Allium cepa cv. Valenciana (onion) at 0.1 mM or 1 mM after 5 days relative to untreated control; assay type: functional
Allium cepa [35] = test: Stimulation of root length of Allium cepa cv. Valenciana (onion) at 0.1 mM or 1 mM after 5 days relative to untreated control; assay type: functional

Row | SMILES | Activity (Allium cepa [1]) | Activity (Solanum lycopersicum [3]) | inhibition (INH) (Lactuca sativa [4]) [%] | inhibition (Allium cepa [6]) | inhibition (Triticum aestivum [7]) | inhibition (INH) (Lepidium sativum [8]) | Activity (Lepidium sativum [9]) | inhibition (INH) (Triticum aestivum [11]) [%] | inhibition (Allium cepa [12]) | Activity (Allium cepa [13]) | Activity (Lactuca sativa [15]) [%] | Activity (Solanum lycopersicum [16]) | Activity (Lepidium sativum [18]) | Activity (Solanum lycopersicum [19]) | Activity (Lactuca sativa [24]) | Activity (Triticum aestivum [25]) | inhibition (Solanum lycopersicum [26]) | Activity (Lactuca sativa [27]) | Activity (Triticum aestivum [28]) | Activity (Triticum aestivum [29]) | other results
1 | C=C1C(=O)O[C@H]2[C@H]1CCC(=C)[C@]1(O)C[C@@H](O)C(=C)[C@]21O | inactive | inactive | <20 | inactive | inactive | <20% | <20% | <20 | inactive | inactive | <20 | <20% | inactive | inactive | 20% | inactive | inactive | inactive | <20% | <20% | inhibition (INH) (Triticum aestivum [2]): <20%; inhibition (INH) (Solanum lycopersicum [5]): <20%; inhibition (Solanum lycopersicum [10]): inactive; inhibition (Lepidium sativum [14]): inactive; inhibition (Lactuca sativa [17]): inactive; inhibition (INH) (Lactuca sativa [20]): 20%; Activity (Allium cepa [21]): inactive; Activity (Lepidium sativum [22]): inactive; inhibition (Lepidium sativum [22]): inactive; inhibition (Allium cepa [23]): inactive
2 | C=C1C(=O)O[C@H]2[C@H]1CCC(=C)[C@@H]1CCC(=C)[C@@]12O | – | <20% | 20 | inactive | inactive | >=20% | >=20% | <20 | – | – | 20 | inactive | >=20% | inactive | inactive | inactive | inactive | inactive | inactive | <20% | Activity (Allium cepa [30]): inactive; inhibition (Triticum aestivum [2]): inactive; inhibition (Solanum lycopersicum [5]): inactive; inhibition (INH) (Solanum lycopersicum [10]): <20%; inhibition (INH) (Allium cepa [31]): <20%; inhibition (INH) (Lepidium sativum [14]): >=20%; inhibition (Lactuca sativa [17]): inactive; inhibition (Lactuca sativa [20]): inactive; Activity (Lepidium sativum [32]): <20%; inhibition (INH) (Lepidium sativum [33]): <20%; inhibition (INH) (Allium cepa [23]): 20%; Activity (Allium cepa [34]): <20%; Activity (Allium cepa [35]): 20%
3 | C=C1[C@@H]2[C@H]3OC(=O)C(=C)[C@@H]3CCC(=C)[C@@H]2C[C@@H]1O [ZALUZANIN C] | inactive | <20% | 20 | inactive | – | <20% | <20% | 20 | inactive | inactive | 20 | inactive | inactive | inactive | 20% | <20% | inactive | inactive | 20% | 20% | inhibition (INH) (Triticum aestivum [2]): 20%; inhibition (Solanum lycopersicum [5]): inactive; inhibition (INH) (Triticum aestivum [7]): <20%; inhibition (INH) (Solanum lycopersicum [10]): <20%; inhibition (Lepidium sativum [14]): inactive; inhibition (Lactuca sativa [17]): inactive; inhibition (INH) (Lactuca sativa [20]): 20%; Activity (Lepidium sativum [32]): <20%; inhibition (INH) (Lepidium sativum [33]): <20%; Activity (Allium cepa [21]): inactive; inhibition (Allium cepa [23]): inactive
4 | C=C1[C@@H]2[C@H]3OC(=O)[C@@H](CO)[C@@H]3CCC(=C)[C@@H]2C[C@H]1O | inactive | inactive | 20 | inactive | inactive | 20% | 20% | – | inactive | inactive | 20 | inactive | <20% | inactive | >40% | inactive | inactive | <20% | inactive | inactive | inhibition (Triticum aestivum [2]): inactive; inhibition (Solanum lycopersicum [5]): inactive; inhibition (Solanum lycopersicum [10]): inactive; inhibition (Triticum aestivum [11]): inactive; inhibition (INH) (Lepidium sativum [14]): <20%; inhibition (INH) (Lactuca sativa [17]): <20%; inhibition (INH) (Lactuca sativa [20]): >40%; Activity (Allium cepa [21]): inactive; Activity (Lepidium sativum [22]): inactive; inhibition (Lepidium sativum [22]): inactive; inhibition (Allium cepa [23]): inactive
